Converted amounts (≈) assume the structure as drawn.
Key:
Streptococcus pneumoniae [1] = assay: Antibacterial activity against Erythromycin-susceptible Streptococcus pneumoniae ATCC 49619 assessed as reduction in microbial growth; type: functional
Streptococcus pneumoniae [2] = assay: Bactericidal activity against Erythromycin-susceptible Streptococcus pneumoniae ATCC 49619; type: functional
Method in brief: (§1)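 Bacteria were exposed to 1- to 8-fold MIC of the sample, then transferred to fresh medium without antibacterial. After further incubation, colonies were counted. MBC was taken as the lowest concentration giving a >3 log10 reduction in colony number.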

Streptococcus pneumoniae [3] = assay: Ratio of MBC to MIC against Erythromycin-susceptible Streptococcus pneumoniae ATCC 49619; type: functional
Streptococcus pneumoniae [4] = assay: Antibacterial activity against penicillin-susceptible Streptococcus pneumoniae PU09 harboring mef gene assessed as reduction in microbial growth; type: functional
Streptococcus pneumoniae [5] = assay: Bactericidal activity against penicillin-susceptible Streptococcus pneumoniae PU09 harboring mef gene; type: functional
Method in brief: (§2)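 Bacteria were exposed to 1- to 8-fold their MIC of test sample, then transferred to fresh culture medium without antibacterial compound and incubated for the required time. Colonies were then counted. MBC is the lowest concentration giving a reduction in colony number of >3 Log₁₀.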

Streptococcus pneumoniae [6] = assay: Ratio of MBC to MIC against penicillin-susceptible Streptococcus pneumoniae PU09; type: functional
Streptococcus pneumoniae [7] = assay: Antibacterial activity against MLSB-resistant Streptococcus pneumoniae 07P390 harboring ermB gene assessed as reduction in microbial growth; type: functional
Streptococcus pneumoniae [8] = assay: Bactericidal activity against MLSB-resistant Streptococcus pneumoniae 07P390 harboring ermB gene assessed as reduction in microbial growth; type: functional; method in brief: as §2
Streptococcus pneumoniae [9] = assay: Ratio of MBC to MIC against MLSB-resistant Streptococcus pneumoniae 07P390 harboring ermB; type: functional
Staphylococcus aureus [10] = assay: Antibacterial activity against MLSB/methicillin/ciprofloxacin-resistant Staphylococcus aureus PU32 harboring ermA gene assessed as reduction in microbial growth; type: functional
Staphylococcus aureus [11] = assay: Bactericidal activity against MLSB/methicillin/ciprofloxacin-resistant Staphylococcus aureus PU32 harboring ermA gene; type: functional; method in brief: as §2
Staphylococcus aureus [12] = assay: Antibacterial activity against MLSB/methicillin-resistant Staphylococcus aureus 15B196 assessed as reduction in microbial growth; type: functional
Staphylococcus aureus [13] = assay: Bactericidal activity against MLSB/methicillin-resistant Staphylococcus aureus 15B196; type: functional; method in brief: as §2
Staphylococcus aureus [14] = assay: Ratio of MBC to MIC against MLSB/methicillin-resistant Staphylococcus aureus 15B196; type: functional
Haemophilus influenzae [15] = assay: Antibacterial activity against azithromycin-susceptible Haemophilus influenzae ATCC 49247 assessed as reduction in microbial growth; type: functional
Haemophilus influenzae [16] = assay: Bactericidal activity against azithromycin-susceptible Haemophilus influenzae ATCC 49247; type: functional; method in brief: as §1
Haemophilus influenzae [17] = assay: Ratio of MBC to MIC against azithromycin-susceptible Haemophilus influenzae ATCC 49247; type: functional
Streptococcus pyogenes [18] = assay: Antibacterial activity against MLSB-resistant Streptococcus pyogenes 12-206 harboring ermA gene assessed as reduction in microbial growth; type: functional
Streptococcus pyogenes [19] = assay: Bactericidal activity against MLSB-resistant Streptococcus pyogenes 12-206 harboring ermA gene; type: functional; method in brief: as §2
Streptococcus pyogenes [20] = assay: Ratio of MBC to MIC against MLSB-resistant Streptococcus pyogenes 12-206 harboring ermA gene; type: functional
Staphylococcus aureus [21] = assay: Antibacterial activity against MLSB/methicillin/ciprofloxacin-resistant Staphylococcus aureus PU32 harboring ermA gene assessed as reduction in microbial growth relative to ciprofloxacin; type: functional
Staphylococcus aureus [22] = assay: Antibacterial activity against MLSB/methicillin-resistant Staphylococcus aureus 15B196 assessed as reduction in microbial growth relative to ciprofloxacin; type: functional
Haemophilus influenzae [23] = assay: Antibacterial activity against azithromycin-susceptible Haemophilus influenzae ATCC 49247 assessed as reduction in microbial growth relative to ciprofloxacin; type: functional
DNA gyrase = DNA gyrase (Escherichia coli, UniProt P0AES4+P0AES6); assay: Inhibition of Escherichia coli DNA gyrase using relaxed DNA as substrate incubated for 15 mins by ethidium bromide-based agarose gel electrophoresis; type: protein-complex assay
Method in brief: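 Supercoiling assay with relaxed pBR322 (0.3 µg), made by treating negatively supercoiled pBR322 with E. coli topoisomerase I, and 1 unit E. coli gyrase. Buffer: 50 mM Tris-HCl pH 8.0, 10 mM MgCl2, 100 mM potassium glutamate, 10 mM DTT, 50 µg/mL BSA, 1 mM ATP. Run 37 °C, 15 min, stopped with 25 mM EDTA. IC50 in µM.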

[24] = target: T1, DNA gyrase (Escherichia coli) (UniProt P0AES6+P0AES4); assay: Poison activity at Escherichia coli DNA gyrase assessed as stabilization of DNA cleavage complex by measuring linear plasmid DNA formation using supercoiled pBR322 incubated for 15 mins by electrophoresis relative to ciprofloxacin; type: protein-complex assay
Method in brief: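 Cleavage assay with 0.3 µg supercoiled pBR322 and 10 units E. coli gyrase. Buffer: 50 mM Tris-HCl pH 8.0, 10 mM MgCl2, 10 mM DTT, 50 µg/mL BSA, 1 mM ATP, 5 µg/mL tRNA; 37 °C, 15 min. Then 1% SDS for 5 min, then 25 mM EDTA plus 100 µg/mL proteinase K for 30 min. Phenol/chloroform extraction, then 1.2% agarose with ethidium bromide.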

Escherichia coli [25] = assay: Antibacterial activity against Escherichia coli BW25113 depletion of toIC efflux gene assessed as reduction in microbial growth; type: functional
Escherichia coli [26] = assay: Antibacterial activity against Escherichia coli JW5503-1 depletion of toIC efflux gene assessed as reduction in microbial growth; type: functional
Escherichia coli [27] = assay: Antibacterial activity against Escherichia coli JW5503-KanS depletion of toIC efflux gene assessed as reduction in microbial growth; type: functional
[28] = target: T1, DNA gyrase (Escherichia coli); conditions: time 15.0 min
Staphylococcus aureus [29] = assay: Ratio of MBC to MIC against MLSB/methicillin/ciprofloxacin-resistant Staphylococcus aureus PU32 harboring ermA gene; type: functional

Q: With `CC[C@H]1OC(=O)[C@H](C)[C@@H](OC(=O)Cc2ccccn2)[C@H](C)[C@@H](O[C@@H]2O[C@H](C)C[C@H](N(C)C)[C@H]2O)[C@](C)(OC(=O)CCN2CCN(c3c(F)cc4c(=O)c(C(N)=O)cn(C5CC5)c4c3OC)CC2C)C[C@@H](C)CN(C)[C@H](C)[C@@H](O)[C@]1(C)O` (stereo partly specified) as the compound, how does the MIC (Streptococcus pneumoniae [1]) read?
A: The MIC was 0.5 µg/mL.

Q: What about the MBC (Streptococcus pneumoniae [2]) of the same compound?
A: Its MBC is 1 µg/mL (≈ 0.878 µM).

Q: What about the Ratio (Streptococcus pneumoniae [3]) of the same compound?
A: The Ratio was 2.

Q: And the MIC (Streptococcus pneumoniae [4])?
A: The MIC was 2 µg/mL.

Q: What about the MBC (Streptococcus pneumoniae [5]) of the same compound?
A: The MBC was 8 µg/mL (≈ 7.03 µM).

Q: What about the Ratio (Streptococcus pneumoniae [6]) of the same compound?
A: Its Ratio is 4.

Q: What about the MIC (Streptococcus pneumoniae [7]) of the same compound?
A: The MIC was 8 µg/mL.

Q: And the MBC (Streptococcus pneumoniae [8])?
A: Its MBC is 8 µg/mL.

Q: What about the Ratio (Streptococcus pneumoniae [9]) of the same compound?
A: Its Ratio is 1.

Q: What about the MIC (Staphylococcus aureus [10]) of the same compound?
A: The MIC was 128 µg/mL.

Q: What about the MBC (Staphylococcus aureus [11]) of the same compound?
A: The MBC was > 256 µg/mL.

Q: And the MIC (Staphylococcus aureus [12])?
A: The MIC was 8 µg/mL.

Q: And the MBC (Staphylococcus aureus [13])?
A: The MBC was 8 µg/mL (≈ 7.03 µM).

Q: What about the Ratio (Staphylococcus aureus [14]) of the same compound?
A: Its Ratio is 1.

Q: What about the MIC (Haemophilus influenzae [15]) of the same compound?
A: The MIC was 0.5 µg/mL.

Q: And the MBC (Haemophilus influenzae [16])?
A: The MBC was 0.5 µg/mL (≈ 0.439 µM).

Q: And the Ratio (Haemophilus influenzae [17])?
A: Its Ratio is 1.

Q: What about the MIC (Streptococcus pyogenes [18]) of the same compound?
A: The MIC was 8 µg/mL.

Q: What about the MBC (Streptococcus pyogenes [19]) of the same compound?
A: The MBC was > 64 µg/mL.

Q: What about the Ratio (Streptococcus pyogenes [20]) of the same compound?
A: The Ratio was >8.

Q: And the “fold change (FC)” value (Staphylococcus aureus [21])?
A: Its value is 0.14.

Q: What about the “fold change (FC)” value (Staphylococcus aureus [22]) of the same compound?
A: The value was 1.2.

Q: And the “fold change (FC)” value (Haemophilus influenzae [23])?
A: The value was 36.

Q: And the IC50 (DNA gyrase)?
A: Its IC50 is 9.6 µM.

Q: And the Activity [24]?
A: Its Activity is 71%.

Q: And the MIC (Escherichia coli [25])?
A: The MIC was 2 µg/mL.

Q: And the MIC (Escherichia coli [26])?
A: The MIC was 0.5 µg/mL.

Q: And the MIC (Escherichia coli [27])?
A: Its MIC is 0.5 µg/mL.

Q: And the EC [28]?
A: Its EC is 18.2 µM.

Q: How did the MIC (Streptococcus pneumoniae [1]) turn out when `CC[C@H]1OC(=O)[C@H](C)[C@@H](O[C@H]2C[C@@](C)(OC)[C@@H](O)[C@H](C)O2)[C@H](C)[C@@H](O[C@@H]2O[C@H](C)C[C@H](N(C)C)[C@H]2O)[C@](C)(O)C[C@@H](C)CN(C)[C@H](C)[C@@H](O)[C@]1(C)O` [AZITHROMYCIN] was run?
A: The MIC was 0.062 µg/mL.

Q: What about the MBC (Streptococcus pneumoniae [2]) of the same compound?
A: The MBC was 0.25 µg/mL (≈ 0.334 µM).

Q: And the Ratio (Streptococcus pneumoniae [3])?
A: The Ratio was 4.

Q: And the MIC (Streptococcus pneumoniae [4])?
A: The MIC was 8 µg/mL.

Q: And the MBC (Streptococcus pneumoniae [5])?
A: The MBC was 16 µg/mL (≈ 21.4 µM).

Q: What about the Ratio (Streptococcus pneumoniae [6]) of the same compound?
A: Its Ratio is 2.

Q: And the MIC (Streptococcus pneumoniae [7])?
A: Its MIC is 256 µg/mL.

Q: And the MBC (Streptococcus pneumoniae [8])?
A: Its MBC is > 257 µg/mL.

Q: And the MIC (Staphylococcus aureus [10])?
A: The MIC was 32 µg/mL.

Q: What about the MBC (Staphylococcus aureus [11]) of the same compound?
A: Its MBC is 32 µg/mL (≈ 42.7 µM).

Q: What about the Ratio (Staphylococcus aureus [29]) of the same compound?
A: The Ratio was 1.

Q: And the MIC (Staphylococcus aureus [12])?
A: The MIC was > 256 µg/mL.

Q: What about the MBC (Staphylococcus aureus [13]) of the same compound?
A: Its MBC is > 256 µg/mL.

Q: And the MIC (Haemophilus influenzae [15])?
A: Its MIC is 2 µg/mL.

Q: What about the MBC (Haemophilus influenzae [16]) of the same compound?
A: The MBC was 8 µg/mL (≈ 10.7 µM).

Q: And the Ratio (Haemophilus influenzae [17])?
A: Its Ratio is 4.

Q: What about the “fold change (FC)” value (Staphylococcus aureus [21]) of the same compound?
A: The value was 0.22.

Q: And the “fold change (FC)” value (Staphylococcus aureus [22])?
A: The value was >226.

Q: What about the “fold change (FC)” value (Haemophilus influenzae [23]) of the same compound?
A: Its value is 22.

Q: What about the MIC (Escherichia coli [25]) of the same compound?
A: Its MIC is > 16 µg/mL.

Q: What about the MIC (Escherichia coli [26]) of the same compound?
A: The MIC was 4 µg/mL.

Q: What about the MIC (Escherichia coli [27]) of the same compound?
A: Its MIC is 2 µg/mL.

Reference: ChEMBL document CHEMBL4680236, “Design, synthesis and structure-activity relationships of novel 15-membered macrolides: Quinolone/quinoline-containing sidechains tethered to the C-6 position of azithromycin acylides” (Eur J Med Chem, 2020)
